# Active and inactive are the calls of the source.
# Target: T1, Protein deacetylase HDAC6 (Homo sapiens, UniProt Q9UBN7)
# T1 sequence (Q9UBN7 whole entry): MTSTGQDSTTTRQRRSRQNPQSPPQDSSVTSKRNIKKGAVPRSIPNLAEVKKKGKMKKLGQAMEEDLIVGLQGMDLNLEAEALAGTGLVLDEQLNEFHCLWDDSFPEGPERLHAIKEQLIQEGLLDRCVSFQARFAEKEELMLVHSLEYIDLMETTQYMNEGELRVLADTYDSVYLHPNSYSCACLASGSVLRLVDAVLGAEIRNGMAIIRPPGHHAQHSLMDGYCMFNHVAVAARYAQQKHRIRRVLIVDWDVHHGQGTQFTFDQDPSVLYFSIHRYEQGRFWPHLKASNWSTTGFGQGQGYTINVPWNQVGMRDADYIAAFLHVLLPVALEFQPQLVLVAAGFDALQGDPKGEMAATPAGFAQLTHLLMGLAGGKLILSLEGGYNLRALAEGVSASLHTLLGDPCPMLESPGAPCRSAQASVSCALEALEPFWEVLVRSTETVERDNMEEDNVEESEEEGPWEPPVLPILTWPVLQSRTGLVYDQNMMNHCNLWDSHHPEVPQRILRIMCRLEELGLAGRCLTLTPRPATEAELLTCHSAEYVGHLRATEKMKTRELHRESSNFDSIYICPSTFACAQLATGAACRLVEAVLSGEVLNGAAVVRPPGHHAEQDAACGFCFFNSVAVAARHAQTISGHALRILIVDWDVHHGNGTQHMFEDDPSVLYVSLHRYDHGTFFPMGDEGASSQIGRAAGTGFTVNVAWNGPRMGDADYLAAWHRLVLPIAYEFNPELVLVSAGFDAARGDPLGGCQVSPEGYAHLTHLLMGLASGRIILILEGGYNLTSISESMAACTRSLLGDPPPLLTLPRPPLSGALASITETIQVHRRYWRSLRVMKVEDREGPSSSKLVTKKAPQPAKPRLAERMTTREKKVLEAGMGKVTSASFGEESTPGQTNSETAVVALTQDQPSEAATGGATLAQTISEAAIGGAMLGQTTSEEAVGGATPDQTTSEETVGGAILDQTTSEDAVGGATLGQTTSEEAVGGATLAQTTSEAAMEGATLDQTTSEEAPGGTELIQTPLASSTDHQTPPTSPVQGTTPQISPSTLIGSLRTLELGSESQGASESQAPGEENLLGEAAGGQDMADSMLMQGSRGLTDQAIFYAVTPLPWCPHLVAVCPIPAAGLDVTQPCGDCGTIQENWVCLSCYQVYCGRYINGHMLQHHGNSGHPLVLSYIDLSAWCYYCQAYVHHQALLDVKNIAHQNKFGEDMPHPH
# Test: Inhibition of human recombinant HDAC6 using Boc-lys(Ac)-AMC as substrate preincubated for 20 mins with substrate measured after 60 mins by fluorescence analysis
# Settings: not given
row,IC50,SMILES
1,0.27 µM,COc1cc(C/C(=N\O)C(=O)NCCS)cc(I)c1OC
2,1.7 µM,O=C(NCCS)/C(Cc1ccc(O)cc1)=N/O
3,1.2 µM,O=C(NCCS)/C(Cc1cccc([N+](=O)[O-])c1)=N/O
4,> 50 µM,COc1ccc(C/C(=N\O)C(=O)NCCSC)cc1Br
5,2.3 µM,CN(C)c1ccc(C/C(=N\O)C(=O)NCCS)cc1
6,5 µM,N/N=C(\Cc1ccc(O)c(Br)c1)C(=O)NCCSSCCNC(=O)/C(Cc1ccc(O)c(Br)c1)=N/N

# Target: Histone deacetylase 1 (Homo sapiens, UniProt Q13547)
# Test: Inhibition of human recombinant HDAC1 using Boc-lys(Ac)-AMC as substrate preincubated for 20 mins with substrate measured after 60 mins by fluorescence analysis
# Settings: not given
# Histone deacetylase 1, sequence (Q13547 whole entry): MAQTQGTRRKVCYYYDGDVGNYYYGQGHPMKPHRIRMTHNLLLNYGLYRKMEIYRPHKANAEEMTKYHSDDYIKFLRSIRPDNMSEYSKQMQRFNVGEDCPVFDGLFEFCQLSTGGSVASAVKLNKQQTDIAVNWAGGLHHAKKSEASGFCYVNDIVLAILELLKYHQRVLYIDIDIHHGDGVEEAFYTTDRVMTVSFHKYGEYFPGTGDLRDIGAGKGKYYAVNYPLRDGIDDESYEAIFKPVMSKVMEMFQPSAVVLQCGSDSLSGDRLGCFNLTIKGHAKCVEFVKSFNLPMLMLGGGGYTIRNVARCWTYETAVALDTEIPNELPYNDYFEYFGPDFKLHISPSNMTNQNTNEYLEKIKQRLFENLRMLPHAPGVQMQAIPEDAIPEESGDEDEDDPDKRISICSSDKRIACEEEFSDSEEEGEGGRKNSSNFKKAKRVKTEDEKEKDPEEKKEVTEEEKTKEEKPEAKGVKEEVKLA
row,IC50,SMILES
1,0.001 µM,COc1cc(C/C(=N\O)C(=O)NCCS)cc(I)c1OC
2,0.004 µM,O=C(NCCS)/C(Cc1ccc(O)cc1)=N/O
3,0.001 µM,O=C(NCCS)/C(Cc1cccc([N+](=O)[O-])c1)=N/O
4,23.3 µM,COc1ccc(C/C(=N\O)C(=O)NCCSC)cc1Br
5,0.001 µM,CN(C)c1ccc(C/C(=N\O)C(=O)NCCS)cc1
6,6.1 µM,N/N=C(\Cc1ccc(O)c(Br)c1)C(=O)NCCSSCCNC(=O)/C(Cc1ccc(O)c(Br)c1)=N/N

# Target: T2, Histone deacetylase-like amidohydrolase (Alcaligenes sp. (strain DSM 11172) (Bordetella sp. (strain FB188))) (UniProt Q70I53)
# T2 sequence (whole entry): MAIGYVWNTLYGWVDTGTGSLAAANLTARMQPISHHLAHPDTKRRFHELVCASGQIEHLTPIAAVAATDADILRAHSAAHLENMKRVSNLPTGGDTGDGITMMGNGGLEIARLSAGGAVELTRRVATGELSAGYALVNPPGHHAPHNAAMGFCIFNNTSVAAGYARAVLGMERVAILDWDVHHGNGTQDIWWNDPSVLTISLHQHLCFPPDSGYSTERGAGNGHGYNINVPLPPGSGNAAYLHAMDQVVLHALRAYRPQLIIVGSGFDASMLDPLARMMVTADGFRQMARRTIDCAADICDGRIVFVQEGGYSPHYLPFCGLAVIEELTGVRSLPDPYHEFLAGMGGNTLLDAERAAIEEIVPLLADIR
# Test: Inhibition of Bordetella sp. (strain FB188) N-terminus His-tagged HDAH expressed in Escherichia coli BL21 (DE3) up to 100 uM
# Settings: Alcaligenaceae bacterium FB188
# Summary of the method: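 Recombinant N-terminal His6-tagged HDAH from Bordetella strain FB188, expressed in E. coli BL21, purified on zinc-loaded His-Trap column, eluted with 500 mM imidazole, dialyzed into assay buffer (>98% pure by SDS-PAGE). Tested directly against compounds; thiols generated in situ from disulfides with TCEP.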
row,inhibition,SMILES
1,inactive,CSc1ccc(C/C(=N\O)C(=O)NCCSSCCNC(=O)/C(Cc2ccc(SC)c(Br)c2)=N/O)cc1Br
2,inactive,COc1cc(C/C(=N\O)C(=O)NCCSSCCNC(=O)/C(Cc2ccc(SC)c(OC)c2)=N/O)ccc1SC
3,inactive,O=C(NCCSSCCNC(=O)/C(Cc1ccc(F)cc1)=N/O)/C(Cc1ccc(F)cc1)=N/O
4,inactive,O=C(NCCCCCCNC(=O)/C(Cc1ccc(O)c(Br)c1)=N/O)/C(Cc1ccc(O)c(Br)c1)=N/O
5,inactive,COc1ccc(C/C(=N\O)C(=O)NCCSSCCNC(=O)/C(Cc2ccc(OC)c(I)c2)=N/O)cc1I
6,inactive,O=C(NCCCSCCNC(=O)/C(Cc1ccc(O)c(Br)c1)=N/O)/C(Cc1ccc(O)c(Br)c1)=N/O
7,inactive,CN(C)c1ccc(C/C(=N\O)C(=O)NCCSSCCNC(=O)/C(Cc2ccc(N(C)C)cc2)=N/O)cc1
8,inactive,O=C(NCCSSCCNC(=O)/C(Cc1cc(Br)c(O)c(Br)c1)=N/O)/C(Cc1cc(Br)c(O)c(Br)c1)=N/O
9,inactive,COc1ccc(C/C(=N\O)C(=O)NCCSSCCNC(=O)/C(Cc2ccc(OC)c(OC)c2)=N/O)cc1OC
10,inactive,COc1cc(C/C(=N\O)C(=O)NCCSSCCNC(=O)/C(Cc2cc(I)c(OC)c(OC)c2)=N/O)cc(I)c1OC
11,inactive,O=C(NCCSSCCNC(=O)/C(Cc1cccc([N+](=O)[O-])c1)=N/O)/C(Cc1cccc([N+](=O)[O-])c1)=N/O
12,inactive,O=C(NCCSSCCNC(=O)/C(Cc1ccc(O)cc1)=N/O)/C(Cc1ccc(O)cc1)=N/O
13,inactive,CSc1ccc(C/C(=N\O)C(=O)NCCSSCCNC(=O)/C(Cc2ccc(SC)cc2)=N/O)cc1
14,inactive,CN(C)c1ccc(C/C(=N\O)C(=O)NCCSSCCNC(=O)/C(Cc2ccc(N(C)C)c(Br)c2)=N/O)cc1Br
15,inactive,COc1cc(C/C(=N\O)C(=O)NCCS)cc(I)c1OC
16,inactive,O=C(NCCS)/C(Cc1ccc(O)cc1)=N/O
17,inactive,O=C(NCCS)/C(Cc1cccc([N+](=O)[O-])c1)=N/O
18,inactive,CN(C)c1ccc(C/C(=N\O)C(=O)NCCS)cc1
19,inactive,N/N=C(\Cc1ccc(O)c(Br)c1)C(=O)NCCSSCCNC(=O)/C(Cc1ccc(O)c(Br)c1)=N/N
20,inactive,O=C(NCCSSCCNC(=O)/C(Cc1cc(Br)cc([N+](=O)[O-])c1)=N/O)/C(Cc1cc(Br)cc([N+](=O)[O-])c1)=N/O

# Target: DNA (cytosine-5)-methyltransferase 1 (Homo sapiens, UniProt P26358)
# Test: Inhibition of full length N-terminal His6-tagged human DNMT1 at 120 uM after 1 hr by fluorescence analysis
# Settings: not given
# Summary of the method: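 Baculovirus-expressed DNMT1 (80 nM final) with SAM (10 μM final) and hemimethylated hairpin oligo (125 nM final) in MOPS buffer pH 6.5 with 1 mM DTT, 1 h room temperature. Stopped with Gla1 plus 125 μM SAH, developed 7 h; fluorescence Ex 485/Em 520 nm. Thiols made in situ by TCEP reduction; no SAM as full-inhibition control.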
# DNA (cytosine-5)-methyltransferase 1, sequence (P26358 whole entry): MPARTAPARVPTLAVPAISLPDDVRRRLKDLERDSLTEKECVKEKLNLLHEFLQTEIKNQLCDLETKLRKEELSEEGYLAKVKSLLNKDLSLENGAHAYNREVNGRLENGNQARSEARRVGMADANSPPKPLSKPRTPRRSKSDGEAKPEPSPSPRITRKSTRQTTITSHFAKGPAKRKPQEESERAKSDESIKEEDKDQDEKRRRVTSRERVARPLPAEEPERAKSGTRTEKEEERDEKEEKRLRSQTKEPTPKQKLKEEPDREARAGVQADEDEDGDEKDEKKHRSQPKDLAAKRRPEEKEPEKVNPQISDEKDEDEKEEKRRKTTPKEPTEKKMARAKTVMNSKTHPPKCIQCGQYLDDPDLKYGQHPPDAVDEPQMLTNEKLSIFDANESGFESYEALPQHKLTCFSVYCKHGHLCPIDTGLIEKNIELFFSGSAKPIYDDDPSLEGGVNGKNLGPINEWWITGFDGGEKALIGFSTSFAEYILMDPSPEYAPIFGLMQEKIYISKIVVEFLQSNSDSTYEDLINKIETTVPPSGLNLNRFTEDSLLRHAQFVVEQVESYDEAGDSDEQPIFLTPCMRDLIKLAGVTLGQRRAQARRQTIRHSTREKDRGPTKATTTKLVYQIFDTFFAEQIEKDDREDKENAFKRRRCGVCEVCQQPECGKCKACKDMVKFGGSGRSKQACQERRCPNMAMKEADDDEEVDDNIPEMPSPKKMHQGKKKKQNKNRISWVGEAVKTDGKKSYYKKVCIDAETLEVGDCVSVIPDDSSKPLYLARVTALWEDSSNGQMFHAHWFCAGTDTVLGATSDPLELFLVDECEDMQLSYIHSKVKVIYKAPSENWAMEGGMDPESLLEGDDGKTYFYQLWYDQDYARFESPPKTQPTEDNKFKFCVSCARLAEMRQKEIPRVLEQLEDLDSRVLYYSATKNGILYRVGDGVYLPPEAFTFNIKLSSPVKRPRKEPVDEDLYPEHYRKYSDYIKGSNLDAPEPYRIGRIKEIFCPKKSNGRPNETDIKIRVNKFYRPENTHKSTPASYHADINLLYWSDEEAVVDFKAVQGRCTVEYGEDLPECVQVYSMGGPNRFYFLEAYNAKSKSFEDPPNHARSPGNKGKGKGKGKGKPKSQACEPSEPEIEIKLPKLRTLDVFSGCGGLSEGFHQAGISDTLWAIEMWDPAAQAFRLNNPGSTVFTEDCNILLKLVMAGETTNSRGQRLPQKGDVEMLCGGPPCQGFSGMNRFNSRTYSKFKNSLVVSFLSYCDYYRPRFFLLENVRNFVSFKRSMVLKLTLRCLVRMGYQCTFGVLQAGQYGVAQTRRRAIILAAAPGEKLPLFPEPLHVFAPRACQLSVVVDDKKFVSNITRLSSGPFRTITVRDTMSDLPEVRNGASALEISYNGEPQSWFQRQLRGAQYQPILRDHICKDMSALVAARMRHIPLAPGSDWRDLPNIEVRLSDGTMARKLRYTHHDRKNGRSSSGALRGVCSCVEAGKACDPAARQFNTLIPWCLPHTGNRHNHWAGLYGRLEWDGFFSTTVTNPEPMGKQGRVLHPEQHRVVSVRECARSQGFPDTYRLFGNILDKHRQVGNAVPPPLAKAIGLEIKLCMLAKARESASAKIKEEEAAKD
row,inhibition,SMILES
1,inactive,O=C(NCCCCCCNC(=O)/C(Cc1ccc(O)c(Br)c1)=N/O)/C(Cc1ccc(O)c(Br)c1)=N/O
2,inactive,O=C(NCCCSCCNC(=O)/C(Cc1ccc(O)c(Br)c1)=N/O)/C(Cc1ccc(O)c(Br)c1)=N/O
3,inactive,COc1cc(C/C(=N\O)C(=O)NCCS)cc(I)c1OC
4,inactive,O=C(NCCS)/C(Cc1ccc(O)cc1)=N/O
5,inactive,O=C(NCCS)/C(Cc1cccc([N+](=O)[O-])c1)=N/O
6,inactive,CN(C)c1ccc(C/C(=N\O)C(=O)NCCS)cc1

# Test system: A549
# Test: Growth inhibition of human A549 cells after 96 hrs by sulphorhodamine B assay
# Type: functional
# Settings: A549, 96 h
# Summary of the method: (§1)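 SRB growth assay; MCF7 and WI38 seeded 4000 cells/well, A549 2000 cells/well, attached overnight, then exposed to freshly made drug solutions (0.1 to 50 μM) for 96 h. Fixed with cold 10% TCA, stained with 0.4% SRB; absorbance at 540 nm as percent of untreated control, IC50 from mean absorbance.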
row,GI50,SMILES
1,18.8 µM,N/N=C(\Cc1ccc(O)c(Br)c1)C(=O)NCCSSCCNC(=O)/C(Cc1ccc(O)c(Br)c1)=N/N

# Test system: MCF7
# Test: Growth inhibition of human MCF7 cells after 96 hrs by sulphorhodamine B assay
# Type: functional
# Settings: MCF7, 96 h
# Summary of the method: as §1
row,GI50,SMILES
1,3.81 µM,N/N=C(\Cc1ccc(O)c(Br)c1)C(=O)NCCSSCCNC(=O)/C(Cc1ccc(O)c(Br)c1)=N/N
